Experimental data taken from ChEMBL document CHEMBL1124874, “Antitumor and DNA-binding properties of a group of oligomeric complexes of Pt(II) and Pt(IV)” (J Med Chem, 1990).
Where “and” joins values, the source holds several entries; their conditions need not be identical. Equal entries are not always repeated.

Tests used:
M5076 (mouse) = assay: Antitumor efficacy against M5076 tumor cell line, activity is expressed as […] survival time (MST) at the dose of 4.8 mg/kg.
L1210 [1] = assay: Antitumor efficacy against L1210 tumor cell line, activity is expressed as […] survival time (MST) at the dose of 10 mg/kg.; type: functional, organism-based; set-up: dose 10 mg/kg; conditions: Mus musculus
Outline: (§1)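 Murine L-1210 leukemia, ascitic form, with compound given on day 1 (a single ip dose on day 1 in mg/kg in one table). Activity was scored as median survival time in days, with T/C relative to untreated controls. A cisplatin positive control was run in each test.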

L1210 [2] = assay: Antitumor efficacy against L1210 tumor cell line, activity is expressed as […] survival time (MST) at the dose of 6 mg/kg.; type: functional, organism-based; set-up: dose 6 mg/kg; conditions: Mus musculus
Outline: as §1

L1210 [3] = assay: Antitumor efficacy against L1210 tumor cell line, activity is expressed as […] survival time (MST) at the dose of 8 mg/kg.; type: functional, organism-based; set-up: dose 8 mg/kg; conditions: Mus musculus
Outline: as §1

M5076 = assay: Antitumor efficacy against M5076 tumor cell line, activity is expressed as […] survival time (MST) at the dose of 4.8 mg/kg.; type: functional, organism-based; set-up: dose 4.8 mg/kg; conditions: Mus musculus
Outline: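 M5076 tumor-bearing mice were dosed on days 1 and 4. Median survival time in days was recorded and T/C calculated against control MST.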

B16 = assay: Antitumor efficacy against B-16 tumor cell line, activity is expressed as […] survival time (MST) at the dose of 1.6 mg/kg.; type: functional, organism-based; set-up: dose 1.6 mg/kg; conditions: Mus musculus
Outline: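 Mice bearing B-16 tumor were dosed once daily on days 1–9. Read-out was median survival time in days, with T/C relative to control MST.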

## CISPLATIN
M5076 (mouse)
  MST: 200
L1210 [1]
  Survival time as % of untreated control (T/C): 193 (2×) and 200 (2×) and 186
L1210 [2]
  MST: 150
L1210 [3]
  MST: 186 and 167 and 164
M5076
  MST: 166
B16
  MST: 213
